IC50 and Activity data for 14 molecules are collected here from ChEMBL document CHEMBL3351393, “iNOS inhibitory activity of sesquiterpenoids and a monoterpenoid from the rhizomes of Curcuma wenyujin” (J Nat Prod, 2014).

SMILES strings stand for the structures.

In data set [1] the test system is RAW264.7. Kind of data set: Inhibition of LPS-induced NO production in mouse RAW264.7 cells by Griess assay. The data set is classed as functional, cell-based. In short, it runs like this: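 RAW 264.7 mouse macrophages were seeded at 1 × 10^5 cells/well and left to adhere 2 h at 37 °C in 5% CO2. Nitrite accumulated in the supernatant was measured with Griess reagent, and IC50 values were derived. Hydrocortisone served as positive control.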
A general note: Nitrite, measured by Griess reagent, commonly stands in for NO production.

Data set [2] has as its system RAW264.7. Kind of data set: Cytotoxicity against mouse RAW264.7 cells by MTT assay. The data set is classed as cell-based. Background: Tetrazolium dyes change colour on reduction, which living cells bring about.

In general, IC50 refers to the midpoint of a concentration-inhibition curve. Read a low IC50 as higher potency. Regarding `C/C1=C\[C@H](O)C[C@]2(C)O[C@H]2C(=O)c2c(C)coc2C1`, in the data set with RAW264.7 [1], it took 78.2 µM to reach half-maximal inhibition (IC50). For the same molecule, the Activity entry with RAW264.7 [2] is reported as “Non-toxic”.
The like results for `CC1=CC(=O)[C@@H]2C[C@@H]3[C@@](C)(O)CC[C@]13OC2(C)C` were, in that order, 79.8 µM and “Non-toxic”.
In the same order, the values of `CC(C)=C1C[C@]2(O)[C@@H](C)CC[C@@H]2[C@@](C)(O)CC1=O` are 89.2 µM and “Non-toxic”.
In the same order, the values of `CC(C)=C1C[C@@]23O[C@]1(O)C[C@@](C)(O)[C@H]2CC[C@H]3C` are 87.6 µM and “Non-toxic”.
In turn, `CC(C)=C1C[C@@H]2O[C@H](CC[C@]2(C)O)/C(C)=C/C1=O` returned an IC50 with RAW264.7 [1] of 48.6 µM. The Activity entry in the data set on RAW264.7 [2] is reported as “Non-toxic”.
`C[C@]12CCC(=O)C=C1CC[C@@H]1[C@@H]2[C@@H](O)C[C@@]2(C)[C@H]1CC[C@]2(O)C(=O)CO` [HYDROCORTISONE]: half-maximal inhibition with RAW264.7 [1] (IC50) was put at 51.4 µM.
For the molecule `Cc1coc2c1C(=O)[C@]1(O)[C@@H](C)CC[C@H]1C(CO)=C2`, the IC50 in the data set with RAW264.7 [1] came to 47.7 µM. Further, in the data set with RAW264.7 [2], the Activity entry is reported as “Non-toxic”.
Consider `C=C(C)[C@@H]1CC[C@](C)(O)[C@H]1CC(C(=O)O)=C(C)C`, for which, in the data set with RAW264.7 [1], half-maximal inhibition (IC50) required 68.4 µM. Also, in the data set with RAW264.7 [2], the Activity result is “Non-toxic”.
In the same order, the values of `CC1=CC(=O)C[C@@H]2[C@H]1CC[C@@]2(C)O` are 77.9 µM and “Non-toxic”.
The like results for `C=C(C)[C@H]1CC[C@](C)(O)[C@H]1CC(C(=O)O)=C(C)C` were, in that order, 66.5 µM and “Non-toxic”.
In the same order, the values of `CC(C)=C1C[C@]2(O)[C@@H](CC[C@@H]2C)[C@@](C)(O)CC1=O` are 92.4 µM and “Non-toxic”.
Molecule `CC(=O)C(C[C@@H]1[C@H](C(C)=O)CC[C@]1(C)O)=C(C)C` showed a 50% inhibitory concentration (IC50) with RAW264.7 [1] of 78.7 µM. The Activity entry with RAW264.7 [2] is reported as “Non-toxic”.
The like results for `CC1=C2C[C@H]3[C@@](C)(O)CC[C@@]34O[C@@]2(C[C@@]4(C)O)OC1=O` were, in that order, 8.5 µM and “Non-toxic”.
In the same order, the values of `CC1=C2C[C@H]3[C@@](C)(O)CC[C@@]34O[C@@]2(C[C@]4(C)O)OC1=O` are 7.6 µM and “Non-toxic”.
